Key:
DU-145 cells = assay: Confocal imaging of intracellular fluorescence; type: cell-based; conditions: DU-145, CLIK-148 50 μM for 24 h before 7 (30 μM)
How it was run: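 Live DU-145 cells are grown 48 h in 35 mm dishes (DMEM, 10% FBS, 37 °C, 5% CO2), then given 30 μM test compound or DMSO vehicle for 2 h, washed thrice and imaged in PBS. In the inhibition arm, cells receive 50 μM CLIK-148 for 24 h first. Confocal imaging uses 405 nm excitation, 501–740 nm emission and 1.5 μm z-stacks, with four biological replicates at 20×. Thresholded fluorescence per image is divided by manual cell count.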

CTSL [1] = target: T1, CTSL (Homo sapiens, UniProt P07711); conditions: literature value; ref [47]; cited from earlier work
CTSL [2] = target: T1, CTSL; assay: Cathepsin L inhibition, progress curve assay with Z-Phe-Arg-AMC; type: biochemical
CTSS = CTSS (Homo sapiens, UniProt P25774); assay: Cathepsin S inhibition, progress curve assay with Z-Val-Val-Arg-AMC; type: biochemical
How it was run: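 Buffer is 50 mM phosphate, pH 6.5, with 2.5 mM EDTA, DTT 8 mM and <1% DMSO, at 25 °C. Test compound is run at 1–20 μM. […] Results are averages of three independent experiments, errors as standard deviations.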

CTSB = CTSB (Homo sapiens, UniProt P07858); assay: Cathepsin B inhibition, progress curve assay with Z-Arg-Arg-AMC; type: biochemical
How it was run: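 Buffer is 0.4 M acetate, pH 5.5, with 5 mM EDTA, 0.01% Triton X-100, DTT 10 mM and <1% DMSO, at 25 °C. Test compound is run at 1 nM to 100 μM. Enzyme is added last, and free AMC release is followed at once over 15 min. Progress curves are fitted to obtain kinact and Ki. CA-074 is the positive control. Values are means of three independent experiments ± SD.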

T1 sequence (P07711 114-333): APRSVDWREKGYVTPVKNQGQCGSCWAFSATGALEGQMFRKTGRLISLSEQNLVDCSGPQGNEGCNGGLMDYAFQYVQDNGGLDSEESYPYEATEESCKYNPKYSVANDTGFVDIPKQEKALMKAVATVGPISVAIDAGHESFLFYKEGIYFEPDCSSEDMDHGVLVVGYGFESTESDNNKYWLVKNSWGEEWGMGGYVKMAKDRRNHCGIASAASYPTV
Chain of CTSS (P25774 115-331): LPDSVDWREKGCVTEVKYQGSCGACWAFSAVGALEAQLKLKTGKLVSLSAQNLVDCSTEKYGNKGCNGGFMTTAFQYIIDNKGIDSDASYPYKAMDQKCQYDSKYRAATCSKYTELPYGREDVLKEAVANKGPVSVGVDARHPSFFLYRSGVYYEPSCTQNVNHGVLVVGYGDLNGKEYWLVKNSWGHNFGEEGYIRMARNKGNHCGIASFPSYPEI

CN(C)C(=O)[C@H](Cc1ccccc1)NC(=O)[C@H]1O[C@@H]1C(=O)NCCc1ccccn1 [CLIK-148, reference compound]
Decrease of intracellular fluorescence intensity of 7 (DU-145 cells): over 50%
CTSL kinact/Ki (CTSL [1]): 11000 ± 3000 M⁻¹ s⁻¹

CN(C)C(=O)C(Cc1ccccc1)NC(=O)[C@H]1O[C@@H]1C(=O)NCCCNC(=O)c1ccc(-c2ccccn2)nc1 (stereo partly drawn) [Compound 2, (2S,3S)-N^2-(3-([2,2′-Bipyridine]-5-carboxamido)-propyl)-N^3-(1-(dimethylamino)-1-oxo-3-phenylpropan-2-yl)-oxirane-2,3-dicarboxamide]
Ki (CTSL [2]): 0.74 ± 0.05 µM
kinact/Ki ratio CTSL/CTSS (selectivity) (CTSL [2]; CTSL over CTSS): 8
kinact/KI (CTSL [2]; pH 5.5, read-out: CTSL kinact/Ki): 42300 ± 4100 M⁻¹ s⁻¹
kinact (CTSL [2]; read-out: CTSL kinact (rate of irreversible inactivation)): 0.031 ± 0.002 s⁻¹
Fold enhancement of CTSL kinact/Ki relative to free inhibitor 1 (CTSL [2]; relative to 1): roughly 3 fold
Ki (CTSS): 3 ± 0.8 µM
kinact/KI (CTSS; pH 6.5, read-out: CTSS kinact/Ki): 5300 ± 200 M⁻¹ s⁻¹
Ki (CTSB): 296 ± 8 µM
kinact/KI (CTSB; pH 5.5, read-out: CTSB kinact/Ki): 9 M⁻¹ s⁻¹

O=S(=O)([O-])C(F)(F)F.[C-]#[O+].[C-]#[O+].[C-]#[O+].[Re+].c1ccncc1.c1cnc2c(c1)ccc1cccnc12 [[Re(phen)(CO)3(pyridine)](OTf), reference compound]
CTSL inhibition, in words (CTSL [2]; at concentrations up to 100 μM): no inhibition

Reference: PMC6034508 (Inorganic chemistry, 2018)
